The source made the active and inactive calls. No cut-off for these calls is given here.
Assays:
[1] = tested on: Rattus norvegicus; assay: Anti-allergy activity test in rat passive cutaneous anaphylaxis (PCA) test at 16 mg/kg administered intraperitoneally; assay type: functional; details: ip, route intraperitoneal
How it was run: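 Rats given the compound intraperitoneally at 16 mg/kg in the passive cutaneous anaphylaxis model. The read-out is percent inhibition of the cutaneous anaphylactic response, and some entries carry p values.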

[2] = tested on: Rattus norvegicus; assay: Percentage inhibition at 8 mg/kg administered intraperitoneally in rat passive cutaneous anaphylaxis (PCA) test, p<0.001; assay type: functional; details: ip, route intraperitoneal
[3] = tested on: Rattus norvegicus; assay: Tested for antiallergy activity in rat passive cutaneous anaphylaxis (PCA) test at 32 mg/kg administered perorally; assay type: functional; details: route oral
[4] = tested on: Rattus norvegicus; assay: Inhibitory dose administered perorally against anaphylactic bronchospasm in passively sensitized rats; assay type: functional; details: Bronchiole, po, read-out: ID50
[5] = tested on: Rattus norvegicus; assay: Tested for antiallergy activity in rat passive cutaneous anaphylaxis (PCA) test at 32 mg/kg administered perorally; 30 minute pretreatment time; assay type: functional; details: route oral
[6] = tested on: Rattus norvegicus; assay: Tested for antiallergy activity in rat passive cutaneous anaphylaxis (PCA) test at 32 mg/kg administered perorally; 10 min pretreatment time; assay type: functional; details: route oral
[7] = tested on: Rattus norvegicus; assay: Tested for antiallergy activity in rat passive cutaneous anaphylaxis (PCA) test at 32 mg/kg administered perorally; pretreatment time is 30 min; assay type: functional; details: route oral
[8] = tested on: Rattus norvegicus; assay: Tested for antiallergy activity in rat passive cutaneous anaphylaxis (PCA) test at 32 mg/kg administered perorally; In active; assay type: functional, organism-based; parameters: dose 32 mg/kg

| SMILES | inhibition in vivo at 16 mg/kg [1] [%] | inhibition in vivo at 32 mg/kg [3] [%] | also measured |
| --- | --- | --- | --- |
| CS(=O)(=O)c1ccc2ncn(/C=C/C(=O)O)c(=O)c2c1 | 70 | – | – |
| O=C(O)c1cc(=O)c2c(OCC(O)COc3cccc4oc(C(=O)O)cc(=O)c34)cccc2o1 [CROMOLYN SODIUM] | – | 18 | inhibition in vivo at 8 mg/kg [2]: 46% |
| COc1cc2ncn(/C=C/C(=O)O)c(=O)c2cc1OC | 88 | – | – |
| O=C(O)/C=C/n1cnc2ccc(O)cc2c1=O | 56 | – | – |
| CSc1ccc2ncn(/C=C\C(=O)O)c(=O)c2c1 | 11 | – | – |
| CSc1ccc2ncn(CCC(=O)O)c(=O)c2c1 | 14 | – | – |
| CSc1ccc2ncn(/C(C)=C/C(=O)O)c(=O)c2c1 | 9 | – | – |
| COC(=O)/C=C/n1cnc2ccc(SC)cc2c1=O | 39 | – | – |
| CSc1ccc2ncn(/C=C/C(=O)O)c(=O)c2c1 [TIACRILAST] | 87 | 75 | ED50 [4]: 0.02 mg/kg |
| COc1cc(OC)c2ncn(/C=C/C(=O)O)c(=O)c2c1 | 81 | – | inhibition in vivo at 32 mg/kg [5]: 31% |
| CC(C)c1cc(C(C)C)c2ncn(/C=C/C(=O)O)c(=O)c2c1 | 70 | 91 | – |
| O=C(O)/C=C/n1cnc2ccc(C3CC3)cc2c1=O | 100 | – | inhibition in vivo at 32 mg/kg [6]: 81% |
| O=C(O)/C=C/n1cnc2ccccc2c1=O | – | 55 | – |
| CC(C)Sc1ccc2ncn(/C=C/C(=O)O)c(=O)c2c1 | 59 | 56 | – |
| C[S+]([O-])c1ccc2ncn(/C=C/C(=O)O)c(=O)c2c1 (stereo not drawn) | 89 | 48 | – |
| COc1cccc2c(=O)n(/C=C/C(=O)O)cnc12 | 82 | – | inhibition in vivo at 32 mg/kg [7]: 45% |
| CC(C)c1ccc2ncn(/C=C/C(=O)O)c(=O)c2c1 | 100 | 89 | ED50 [4]: 0.05 mg/kg |
| CSc1ccc2c(c1)C(=O)N(/C=C/C(=O)O)CN2 | 53 | – | – |
| O=C(O)/C=C/n1cnc2ccc(OCCO)cc2c1=O | 67 | 80 | – |
| O=C(O)/C=C/n1cnc2ccc(Cl)cc2c1=O | 79 | 49 | – |
| Cc1cc(C)c2ncn(/C=C/C(=O)O)c(=O)c2c1 | 82 | 70 | – |
| COc1ccc2ncn(/C=C/C(=O)O)c(=O)c2c1 | 49 | 23 | – |
| Cc1nc2ccc(C3CC3)cc2c(=O)n1/C=C/C(=O)O | 39 | – | – |
| CCN(CC)CCOc1ccc2ncn(/C=C/C(=O)O)c(=O)c2c1 | 16 | – | inhibition [8]: inactive |
| CC(C)Oc1ccc2ncn(/C=C/C(=O)O)c(=O)c2c1 | 87 | 70 | – |
| COC(=O)/C=C/n1cnc2ccc(OC(C)C)cc2c1=O | 46 | – | – |
